Experimental data as given in article PMC13570607 (European journal of medicinal chemistry, 2025).

Experiments:
[1] = target: T1, TG2 (Homo sapiens, UniProt P21980); assay: TG2 transamidase activity in protein lysates of treated SKOV3 cells; type: cell-based
T1 sequence (P21980 1-687): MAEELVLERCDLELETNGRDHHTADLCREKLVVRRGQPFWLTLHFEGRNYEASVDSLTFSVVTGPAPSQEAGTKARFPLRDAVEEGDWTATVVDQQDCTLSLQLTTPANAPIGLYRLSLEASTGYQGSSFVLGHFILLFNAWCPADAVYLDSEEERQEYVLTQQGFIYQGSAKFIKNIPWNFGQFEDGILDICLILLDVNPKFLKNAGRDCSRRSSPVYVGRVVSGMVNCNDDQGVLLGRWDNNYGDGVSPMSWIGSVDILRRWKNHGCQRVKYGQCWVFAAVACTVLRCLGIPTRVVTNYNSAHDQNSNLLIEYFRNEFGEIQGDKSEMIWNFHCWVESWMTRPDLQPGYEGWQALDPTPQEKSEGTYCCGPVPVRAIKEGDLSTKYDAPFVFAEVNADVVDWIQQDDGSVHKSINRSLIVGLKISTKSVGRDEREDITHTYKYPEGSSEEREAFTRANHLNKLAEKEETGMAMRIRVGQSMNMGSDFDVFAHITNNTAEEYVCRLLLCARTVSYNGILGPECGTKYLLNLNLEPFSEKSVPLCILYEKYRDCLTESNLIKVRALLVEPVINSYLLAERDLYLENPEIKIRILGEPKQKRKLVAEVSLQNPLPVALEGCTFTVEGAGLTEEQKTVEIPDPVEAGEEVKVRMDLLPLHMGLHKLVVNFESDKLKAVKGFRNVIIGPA
Procedure, shortened: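 SKOV3 cells were treated with 10 μM test compound for 24 h, and lysates were assayed in a colorimetric transamidase kit. Controls were a reference TG2 inhibitor at 20 μM, VHL ligand at 10 μM, 50 mM EDTA, and lysates of TG2-knockdown or control-shRNA cells. Lysates were incubated with assay mixture for 30 min at 37 °C, then washed, including a 0.1 M NaOH wash. Detection used streptavidin-HRP (1:2000, 15 min, 37 °C), then HRP substrate for 5 min, stopped, and read at 450 nm.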

[2] = Parallel Artificial Membrane Permeability Assay; type: in vitro ADME; conditions: 5 μM; 37 °C; 5 h
Procedure, shortened: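 Passive permeability was measured on a pre-coated PAMPA plate. The donor (bottom) side held 0.02% BSA in PBS with compound added from DMSO solution. The receiver (top) side held 0.4% BSA in PBS. After 5 h at 37 °C, receiver samples were quantified by LC/MS/MS.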

[3] = Hepatic microsomal stability; type: in vitro ADME; conditions: mouse liver microsomes 1 mg/mL; 1 μM compound; NADPH
Procedure, shortened: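 Incubation buffer was 100 mM potassium phosphate, pH 7.4. The reaction was started with NADPH (1 mM final). Aliquots taken at 0, 5, 10, 20, 40 and 60 min were quenched in acetonitrile (5x v:v), filtered and analysed by LC-MS/MS. Data were log-transformed to give half-life and intrinsic clearance.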

[4] = Kinetic solubility; type: physicochemical; conditions: PBS pH 7.4; room temp 24 h
Procedure, shortened: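 A 10 mM DMSO stock was diluted 1 μL into 99 μL PBS pH 7.4. It was held at room temperature for 24 h, filtered, and quantified by LC/MS/MS.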

[5] = Equilibrium solubility; type: physicochemical; conditions: PBS pH 7.4; 24 h
Procedure, shortened: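 About 1-2 mg of dry compound was added to 1 mL PBS pH 7.4 in a test tube. The mixture was inverted for 24 h, then filtered, and the filtrate was quantified by LC/MS/MS.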

Row | Structure (SMILES) | TG2 enzymatic (transamidase) activity ([1]; 10 μM, 24 hours) | PAMPA Permeability [2] | Microsomal Stability Clint [3] | Microsomal Stability T1/2 [3] | Kinetic Solubility [4] | TG2 enzymatic (transamidase) activity ([1]; 20 μM) | Equilibrium Solubility [5]
1 | Cc1ncsc1-c1ccc(CNC(=O)[C@@H]2C[C@@H](O)CN2C(=O)[C@@H](N)C(C)(C)C)cc1 [VHL ligand 1] | no effect on transamidating activity | – | – | – | – | – | –
2 | Cc1cc(N(C)C)nc(Nc2ccc(NC(=O)Cc3ccccc3)cc2)n1 [MT4] | – | 2.60 10^−6 cm*s^−1 | 46 µL/min/mg | 15.2 min | 54.96 µM | no effect on transamidating activity | 0.76 µM
